The source of these data is ChEMBL document CHEMBL1641520, “Design, synthesis, and biological evaluation of novel water-soluble N-mustards as potential anticancer agents” (Bioorg Med Chem, 2011).

Molecules are shown by their SMILES.

For assay [1], the system named is CCRF-CEM. The assay is described as follows: Cytotoxicity against human CCRF-CEM cells after 72 hrs by XTT assay. The class given is functional, cell-based. An outline of the steps: (§1)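 CCRF-CEM leukemia cells and their taxol- or vinblastine-resistant sublines given compound for 72 h. XTT read-out: after phenazine methosulfate–XTT, 6 h at 37 °C, absorbance at 450 and 630 nm. IC50 from median-effect analysis of dose-effect data at six or seven concentrations.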

Assay [2] has as its system CCRF-CEM. The assay is described as follows: Cytotoxicity against taxol-resistant human CCRF-CEM cells after 72 hrs by XTT assay. The class given is functional, cell-based. An outline of the steps: as §1
The subject of assay [3] is CCRF-CEM. The assay is described as follows: Cytotoxicity against vinblastine-resistant human CCRF-CEM cells after 72 hrs by XTT assay. The format is functional, cell-based. An outline of the steps: as §1
Assay [4] deals with CCRF-CEM. Put plainly: Selectivity ratio of IC50 for taxol-resistant human CCRF-CEM cells to IC50 for human CCRF-CEM cells. The format is functional.
Assay [5] deals with CCRF-CEM. The assay is described as follows: Selectivity ratio of IC50 for vinblastine-resistant human CCRF-CEM cells to IC50 for human CCRF-CEM cells. The format is functional.
Another assay has as its system HCT-116. Put plainly: Cytotoxicity against human HCT116 cells after 72 hrs by SRB assay. The format is functional, cell-based. The note with it: HCT-116, 72 h. An outline of the steps:
(§2)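 MX-1 breast and HCT-116 colon carcinoma cells exposed to compound for 72 h; growth measured by sulforhodamine B assay. IC50 from median-effect analysis of dose-effect data at six or seven concentrations.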

In another assay the test system is MX1. Put plainly: Cytotoxicity against human MX1 cells after 72 hrs by SRB assay. The following applies: MX1, 72 h. The class given is functional, cell-based. An outline of the steps:
as §2

Assay [6] is described as follows: Cytotoxicity against human H1299 cells after 72 hrs by alamar blue assay. The following applies: NCI-H1299, 72 h. The class given is functional, cell-based. The essentials: (§3)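 H1299, PC3, CL1-0, CL1-5 and MCF-7 cells exposed to compound for 72 h. Alamar blue added, then 6 h at 37 °C; absorbance at 570 and 600 nm. IC50 from median-effect analysis of dose-effect data at six or seven concentrations.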

Assay [7] in a line: Cytotoxicity against human CL1-5 cells after 72 hrs by alamar blue assay. The class given is functional, cell-based. The following applies: CL1-5, 72 h. The essentials:
as §3

For a further assay, the system named is PC-3. The assay is described as follows: Cytotoxicity against human PC3 cells after 72 hrs by alamar blue assay. The format is functional, cell-based. The note with it: PC-3, 72 h. The essentials:
as §3

The next assay relates to MCF7. The assay is described as follows: Cytotoxicity against human MCF7 cells after 72 hrs by alamar blue assay. The class given is functional, cell-based. The note with it: MCF7, 72 h. The essentials:
as §3

The nature of assay [8]: Cytotoxicity against human CL1-0 cells after 72 hrs by alamar blue assay. The format is functional, cell-based. The note with it: CL1-0, 72 h. The essentials: as §3

As for `Cl.O=C(Nc1ccc(OCCN2CCOCC2)cc1)Nc1ccc(N(CCCl)CCCl)cc1`, the IC50 came out at 0.35 µM in the assay on CCRF-CEM [1], 0.84 µM in the assay with CCRF-CEM [2] and 0.64 µM in the assay with CCRF-CEM [3]. The “Ratio IC50” value came to 2.4 in the assay on CCRF-CEM [4] and 1.8 in the assay on CCRF-CEM [5].
`Cl.O=C(Nc1ccc(N(CCCl)CCCl)cc1)Nc1cccc(C(=O)NCCN2CCOCC2)c1`: the IC50 was found to be 0.58 µM in the assay on CCRF-CEM [1]; 8.16 µM in the assay with CCRF-CEM [2]; 16.3 µM with CCRF-CEM [3]; 1.21 µM in the assay on HCT-116; 1.45 µM with MX1. Moreover, the “Ratio IC50” value is given as 14.1 with CCRF-CEM [4] and 28.1 in the assay with CCRF-CEM [5].
As for `Cl.O=C(Nc1ccc(C(=O)NCCN2CCCC2)cc1)Nc1ccc(N(CCCl)CCCl)cc1`, the IC50 with CCRF-CEM [1] stood at 0.27 µM; with CCRF-CEM [2] it was 19.7 µM; with CCRF-CEM [3] it was 30.8 µM; with HCT-116, 0.36 µM; in the assay on MX1, 2.33 µM. Moreover, the “Ratio IC50” value with CCRF-CEM [4] amounted to 71.8; in the assay with CCRF-CEM [5], 112.5.
As to `Cl.O=C(Nc1ccc(C(=O)NCCN2CCOCC2)cc1)Nc1ccc(N(CCCl)CCCl)cc1`, the IC50 in the assay on CCRF-CEM [1] was 0.73 µM; in the assay on CCRF-CEM [2], 19.8 µM; in the assay with CCRF-CEM [3], 29.8 µM; in the assay with HCT-116, 2.74 µM; in the assay with MX1 it was 3.39 µM. Moreover, the “Ratio IC50” value in the assay with CCRF-CEM [4] is on record as 27.1; with CCRF-CEM [5] it was 16.8.
Consider `CN(C)CCNC(=O)c1ccc(NC(=O)Nc2ccc(N(CCCl)CCCl)cc2)cc1.Cl`, for which the IC50 was determined as 0.23 µM in the assay with CCRF-CEM [1]; 4.8 µM in the assay on CCRF-CEM [2]; 6.74 µM in the assay on CCRF-CEM [3]; 0.39 µM in the assay with HCT-116; 1.09 µM in the assay on MX1. Besides, the “Ratio IC50” value in the assay on CCRF-CEM [4] came out at 21.1; in the assay with CCRF-CEM [5], 29.6.
`Cl.O=C(Nc1ccc(C(=O)N2CCC(N3CCCCC3)CC2)cc1)Nc1ccc(N(CCCl)CCCl)cc1`: the IC50 in the assay with CCRF-CEM [1] was found to be 0.22 µM; in the assay on CCRF-CEM [2], 20.5 µM; with CCRF-CEM [3] it was 32.2 µM; in [6], 9.63 µM; in assay [7], 8.51 µM; in the assay on PC-3 it was 1.91 µM. Also, the IC50 with HCT-116 was found to be 0.64 µM; with MX1 it was 3.64 µM; in the assay with MCF7 it was 1.54 µM; in assay [8], 15.8 µM. Further, the “Ratio IC50” value is 91.4 in the assay on CCRF-CEM [4] and 143.7 in the assay with CCRF-CEM [5].
For the compound `CC(=O)O[C@H]1C(=O)[C@@]2(C)[C@H]([C@H](OC(=O)c3ccccc3)[C@]3(O)C[C@H](OC(=O)[C@H](O)[C@@H](NC(=O)c4ccccc4)c4ccccc4)C(C)=C1C3(C)C)[C@]1(OC(C)=O)CO[C@@H]1C[C@@H]2O` [PACLITAXEL], the IC50 in the assay with CCRF-CEM [1] was 0.003 µM. The “Ratio IC50” value is listed as 330 with CCRF-CEM [4] and 980 in the assay on CCRF-CEM [5].
`CN(C)CCCNC(=O)c1cccc(NC(=O)Nc2ccc(N(CCCl)CCCl)cc2)c1.Cl`: the IC50 in the assay on CCRF-CEM [1] came to 0.29 µM; with CCRF-CEM [2] it was 21.2 µM; in the assay on CCRF-CEM [3], 44 µM; in the assay with HCT-116 it was 0.85 µM; with MX1 it was 2.33 µM. Also, the “Ratio IC50” value in the assay on CCRF-CEM [4] came to 9.4; in the assay on CCRF-CEM [5] it was 151.8.
For `O=C(Nc1ccc(N(CCCl)CCCl)cc1)Nc1cccc(OCCN2CCCCC2)c1`, the IC50 is 0.19 µM in the assay with CCRF-CEM [1]; 0.57 µM with CCRF-CEM [2]; 0.73 µM in the assay on CCRF-CEM [3]; 1.52 µM in assay [6]; 3.25 µM in assay [7]; 1.13 µM in the assay with PC-3. Besides, the IC50 worked out at 0.27 µM in the assay on HCT-116, 0.19 µM with MX1, 1.82 µM in the assay on MCF7 and 2.73 µM in [8]. Further, the results for the “Ratio IC50” value with CCRF-CEM [4] and with CCRF-CEM [5] were 3 and 3.8, respectively.
With `CN(C)CCCNC(=O)c1ccc(NC(=O)Nc2ccc(N(CCCl)CCCl)cc2)cc1.Cl`, the half-inhibitory concentration (IC50) was 0.26 µM in the assay with CCRF-CEM [1]; 20.4 µM in the assay on CCRF-CEM [2]; 32.8 µM with CCRF-CEM [3]; 12.7 µM in [6]; 9.79 µM in [7]; 5.25 µM in the assay with PC-3. Further, the IC50 in the assay with HCT-116 turned out to be 4.54 µM; in the assay with MX1, 1.11 µM; in the assay with MCF7 it was 5.17 µM; in assay [8], 16.2 µM. For the same compound, the “Ratio IC50” value is on record as 77.5 with CCRF-CEM [4] and 124.8 with CCRF-CEM [5].
Regarding `CN(C)CCCOc1cccc(NC(=O)Nc2ccc(N(CCCl)CCCl)cc2)c1`, the IC50 came to 0.32 µM in the assay with CCRF-CEM [1], 2.05 µM in the assay on CCRF-CEM [2] and 2.37 µM with CCRF-CEM [3]. Also, the entries for the “Ratio IC50” value in the assay with CCRF-CEM [4] and with CCRF-CEM [5] were 6.4 and 7.4, respectively.
